Test results taken from ChEMBL document CHEMBL1142198, “Diversity of ampicillin resistance genes and antimicrobial susceptibility patterns in Haemophilus influenzae strains isolated in Korea” (2007).
Converted amounts (≈) assume the structure as drawn.

Assays:
Type in all cases: functional
Haemophilus influenzae [1] = experiment: Antimicrobial activity against Haemophilus influenzae BLNAR strains
Outline: (§1)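 Etest MIC determination on Haemophilus test medium agar inoculated evenly with a broth suspension equivalent to a 0.5 McFarland standard. Once dry, strips for 10 antibiotics applied; incubated 35°C, 5% CO2, 20 h. MIC read at complete growth inhibition. ATCC 49766 and ATCC 49247 included as controls in each batch. Korean clinical isolates 2000–2005 classified by nitrocefin disk and PCR.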

Haemophilus influenzae [2] = experiment: Antimicrobial activity against Haemophilus influenzae strains that are normal flora; outline: as §1
Haemophilus influenzae [3] = experiment: Antimicrobial activity against Haemophilus influenzae BLPAR strains; outline: as §1
Haemophilus influenzae [4] = experiment: Antimicrobial activity against Haemophilus influenzae BLPACR strains; outline: as §1
Haemophilus influenzae [5] = experiment: Antimicrobial activity against Haemophilus influenzae strains causing clinical infections
Outline: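 Etest MICs for 196 clinical-infection isolates collected 2000–2005 at two Seoul tertiary-care hospitals. A 0.5 McFarland broth suspension was spread on Haemophilus test medium agar, strips applied once dry, then incubated 35°C, 5% CO2, 20 h. ATCC 49766 and ATCC 49247 served as controls in each batch.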

Haemophilus influenzae [6] = experiment: Antimicrobial activity against Haemophilus influenzae BLNAS strains; outline: as §1

## C=CC1=C(C(=O)O)N2C(=O)[C@@H](NC(=O)/C(=N\OCC(=O)O)c3csc(N)n3)[C@H]2SC1 [CEFIXIME]
Haemophilus influenzae [1]
  MIC50: 0.064 µg/mL (≈ 0.141 µM)
  MIC90: 32 µg/mL (≈ 70.6 µM)
Haemophilus influenzae [2]
  MIC50: 0.047 µg/mL (≈ 0.104 µM)
  MIC90: 32 µg/mL (≈ 70.6 µM)
Haemophilus influenzae [3]
  MIC50: 0.047 µg/mL (≈ 0.104 µM)
  MIC90: 32 µg/mL (≈ 70.6 µM)
Haemophilus influenzae [4]
  MIC50: 0.064 µg/mL (≈ 0.141 µM)
  MIC90: 256 µg/mL (≈ 565 µM)
Haemophilus influenzae [5]
  MIC50: 0.047 µg/mL (≈ 0.104 µM)
  MIC90: 0.75 µg/mL (≈ 1.65 µM)
Haemophilus influenzae [6]
  MIC50: 0.023 µg/mL (≈ 0.0507 µM)
  MIC90: 0.064 µg/mL (≈ 0.141 µM)

## CO/N=C(\C(=O)N[C@@H]1C(=O)N2C(C(=O)O)=C(COC(N)=O)CS[C@H]12)c1ccco1 [CEFUROXIME]
Haemophilus influenzae [1]
  MIC50: 1 µg/mL (≈ 2.36 µM)
  MIC90: 8 µg/mL (≈ 18.9 µM)
Haemophilus influenzae [2]
  MIC50: 0.5 µg/mL (≈ 1.18 µM)
  MIC90: 256 µg/mL (≈ 603 µM)
Haemophilus influenzae [3]
  MIC50: 1 µg/mL (≈ 2.36 µM)
  MIC90: 256 µg/mL (≈ 603 µM)
Haemophilus influenzae [4]
  MIC50: 1 µg/mL (≈ 2.36 µM)
  MIC90: 256 µg/mL (≈ 603 µM)
Haemophilus influenzae [5]
  MIC50: 1 µg/mL (≈ 2.36 µM)
  MIC90: 8 µg/mL (≈ 18.9 µM)
Haemophilus influenzae [6]
  MIC50: 0.5 µg/mL (≈ 1.18 µM)
  MIC90: 1 µg/mL (≈ 2.36 µM)

## N[C@@H](C(=O)N[C@@H]1C(=O)N2C(C(=O)O)=C(Cl)CS[C@H]12)c1ccccc1 [CEFACLOR ANHYDROUS]
Haemophilus influenzae [1]
  MIC50: 6 µg/mL (≈ 16.3 µM)
  MIC90: 256 µg/mL (≈ 696 µM)
Haemophilus influenzae [2]
  MIC50: 2 µg/mL (≈ 5.44 µM)
  MIC90: 256 µg/mL (≈ 696 µM)
Haemophilus influenzae [3]
  MIC50: 12 µg/mL (≈ 32.6 µM)
  MIC90: 256 µg/mL (≈ 696 µM)
Haemophilus influenzae [4]
  MIC50: 16 µg/mL (≈ 43.5 µM)
  MIC90: 256 µg/mL (≈ 696 µM)
Haemophilus influenzae [5]
  MIC50: 8 µg/mL (≈ 21.8 µM)
  MIC90: 256 µg/mL (≈ 696 µM)
Haemophilus influenzae [6]
  MIC50: 2 µg/mL (≈ 5.44 µM)
  MIC90: 6 µg/mL (≈ 16.3 µM)

## C[C@@H](O)[C@H]1C(=O)N2C(C(=O)O)=C(S[C@@H]3CN[C@H](C(=O)N(C)C)C3)[C@H](C)[C@H]12 [MEROPENEM]
Haemophilus influenzae [1]
  MIC50: 0.125 µg/mL (≈ 0.326 µM)
  MIC90: 32 µg/mL (≈ 83.4 µM)
Haemophilus influenzae [2]
  MIC50: 0.094 µg/mL (≈ 0.245 µM)
  MIC90: 32 µg/mL (≈ 83.4 µM)
Haemophilus influenzae [3]
  MIC50: 0.094 µg/mL (≈ 0.245 µM)
  MIC90: 32 µg/mL (≈ 83.4 µM)
Haemophilus influenzae [4]
  MIC50: 0.19 µg/mL (≈ 0.495 µM)
  MIC90: 0.38 µg/mL (≈ 0.991 µM)
Haemophilus influenzae [5]
  MIC50: 0.094 µg/mL (≈ 0.245 µM)
  MIC90: 32 µg/mL (≈ 83.4 µM)
Haemophilus influenzae [6]
  MIC50: 0.064 µg/mL (≈ 0.167 µM)
  MIC90: 0.125 µg/mL (≈ 0.326 µM)

## O=C(N[C@H](CO)[C@H](O)c1ccc([N+](=O)[O-])cc1)C(Cl)Cl [CHLORAMPHENICOL]
Haemophilus influenzae [1]
  MIC50: 0.5 µg/mL (≈ 1.55 µM)
  MIC90: 6 µg/mL (≈ 18.6 µM)
Haemophilus influenzae [2]
  MIC50: 0.75 µg/mL (≈ 2.32 µM)
  MIC90: 4 µg/mL (≈ 12.4 µM)
Haemophilus influenzae [3]
  MIC50: 0.75 µg/mL (≈ 2.32 µM)
  MIC90: 12 µg/mL (≈ 37.1 µM)
Haemophilus influenzae [4]
  MIC50: 0.5 µg/mL (≈ 1.55 µM)
  MIC90: 8 µg/mL (≈ 24.8 µM)
Haemophilus influenzae [5]
  MIC50: 0.5 µg/mL (≈ 1.55 µM)
  MIC90: 8 µg/mL (≈ 24.8 µM)
Haemophilus influenzae [6]
  MIC50: 0.5 µg/mL (≈ 1.55 µM)
  MIC90: 0.75 µg/mL (≈ 2.32 µM)

## CC[C@H]1OC(=O)[C@H](C)[C@@H](O[C@H]2C[C@@](C)(OC)[C@@H](O)[C@H](C)O2)[C@H](C)[C@@H](O[C@@H]2O[C@H](C)C[C@H](N(C)C)[C@H]2O)[C@](C)(OC)C[C@@H](C)C(=O)[C@H](C)[C@@H](O)[C@]1(C)O [CLARITHROMYCIN]
Haemophilus influenzae [1]
  MIC50: 12 µg/mL (≈ 16 µM)
  MIC90: 24 µg/mL (≈ 32.1 µM)
Haemophilus influenzae [2]
  MIC50: 16 µg/mL (≈ 21.4 µM)
  MIC90: 32 µg/mL (≈ 42.8 µM)
Haemophilus influenzae [3]
  MIC50: 16 µg/mL (≈ 21.4 µM)
  MIC90: 32 µg/mL (≈ 42.8 µM)
Haemophilus influenzae [4]
  MIC50: 16 µg/mL (≈ 21.4 µM)
  MIC90: 256 µg/mL (≈ 342 µM)
Haemophilus influenzae [5]
  MIC50: 16 µg/mL (≈ 21.4 µM)
  MIC90: 32 µg/mL (≈ 42.8 µM)
Haemophilus influenzae [6]
  MIC50: 16 µg/mL (≈ 21.4 µM)
  MIC90: 24 µg/mL (≈ 32.1 µM)

## C[C@H]1COc2c(N3CCN(C)CC3)c(F)cc3c(=O)c(C(=O)O)cn1c23.C[C@H]1COc2c(N3CCN(C)CC3)c(F)cc3c(=O)c(C(=O)O)cn1c23.O [LEVOFLOXACIN]
Haemophilus influenzae [1]
  MIC50: 0.023 µg/mL
  MIC90: 1 µg/mL
Haemophilus influenzae [2]
  MIC50: 0.023 µg/mL
  MIC90: 1 µg/mL
Haemophilus influenzae [3]
  MIC50: 0.016 µg/mL
  MIC90: 0.032 µg/mL
Haemophilus influenzae [4]
  MIC50: 0.016 µg/mL
  MIC90: 0.047 µg/mL
Haemophilus influenzae [5]
  MIC50: 0.016 µg/mL
  MIC90: 0.32 µg/mL
Haemophilus influenzae [6]
  MIC50: 0.016 µg/mL
  MIC90: 0.032 µg/mL

## CC1(C)S[C@@H]2[C@H](NC(=O)[C@H](N)c3ccccc3)C(=O)N2[C@H]1C(=O)O [AMPICILLIN]
Haemophilus influenzae [1]
  MIC50: 0.75 µg/mL (≈ 2.15 µM)
  MIC90: 256 µg/mL (≈ 733 µM)
Haemophilus influenzae [2]
  MIC50: 0.38 µg/mL (≈ 1.09 µM)
  MIC90: 256 µg/mL (≈ 733 µM)
Haemophilus influenzae [3]
  MIC50: 256 µg/mL (≈ 733 µM)
  MIC90: 256 µg/mL (≈ 733 µM)
Haemophilus influenzae [4]
  MIC50: 256 µg/mL (≈ 733 µM)
  MIC90: 256 µg/mL (≈ 733 µM)
Haemophilus influenzae [5]
  MIC50: 24 µg/mL (≈ 68.7 µM)
  MIC90: 256 µg/mL (≈ 733 µM)
Haemophilus influenzae [6]
  MIC50: 0.25 µg/mL (≈ 0.715 µM)
  MIC90: 0.38 µg/mL (≈ 1.09 µM)
